Bioassay records as filed in PubChem.
NTR1 agonist: NTR1 (human) agonism; P30989; NTR1-U2OS beta-arrestin-GFP spot imaging, agonist mode; activation, % at 20 µM; hit rate 0.17% among 330,000; AID 493036;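 active = activation at or above 40% of the spot to cytoplasm intensity ratio, with at least 20 cells analyzed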;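 also: 0% = DMSO without peptide and 100% = 100 nM NTR1 peptide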
MC4R ag barr: activates human MC4R beta-arrestin recruitment. hit rate 0.98% among 360,000. P32245. U2OS MC4R beta-arrestin complementation, luminescence; percent of melanotan II response, DMSO zero. activation, % at 8.9 µM;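 active = activation above a per-plate cutoff, the mean activation of sample wells on that plate plus 3 SD, cut at about 8% in these data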
Target sequence (P32245 whole entry, looked up): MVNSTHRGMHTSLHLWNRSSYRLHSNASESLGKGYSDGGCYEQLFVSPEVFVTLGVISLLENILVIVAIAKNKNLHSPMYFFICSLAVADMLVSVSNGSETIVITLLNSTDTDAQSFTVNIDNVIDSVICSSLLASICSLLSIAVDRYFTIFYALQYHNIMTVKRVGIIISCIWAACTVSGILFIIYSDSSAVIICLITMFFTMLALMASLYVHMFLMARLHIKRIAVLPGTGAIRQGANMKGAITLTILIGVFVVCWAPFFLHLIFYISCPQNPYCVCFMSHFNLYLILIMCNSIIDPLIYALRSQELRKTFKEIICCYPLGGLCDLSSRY
MC4R antagonist: human MC4R antagonism in cAMP assay. P32245. MC4R-expressing cells, MTII-stimulated cAMP, LANCE TR-FRET. inhibition, % at 6.5 µM. hit rate 0.48% among 360,000. AID 540295;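 active = inhibition above its plate's cutoff, the mean of tested wells on that plate plus 3 SD, cut at about 29% in these data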;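 also: 0% = Melanotan II alone and 100% = Melanotan II plus saturating MCL0020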
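Assay system: human MC4R-expressing U2OS cells; reagent: Melanotan II stimulation of cells; dosing: 6.5 µM single dose; timing: compound 30 min, challenge 1 h, detection 1 h; signal: TR-FRET cAMP assay; replicates: one well per compound, no replicates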
Rev-erbA mod: modulators of human Rev-erb alpha DNA binding; P20393; Rev-erbα–FITC-DNA binding, fluorescence polarization, 90 min; activity, % at 10 µM; hit rate 0.79% among 370,000; AID 1259318;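 active = activity above about 14%, limit read from the data; passing the limit was not always enough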;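 also: 0% = DMSO wells with 35 nM protein and 100% = DMSO wells with 750 nM protein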
PG9 Ab binder: small molecules binding HIV-1 gp120 antibody PG9. inhibition, % at 6.7 µM. AID 624416. TR-FRET gp120-PG9 antibody binding. hit rate 0.43% among 360,000; in the data active = inhibition above about 8.5%
NTR1 ag conf: confirmation of agonists of human NTR1 | NTR1-U2OS beta-arrestin-GFP translocation imaging | hit rate 38% among 480 | activation, % at 20 µM | shares compounds with NTR1 agonist;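 active = mean activation at 20 µM of at least 40%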;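 also: 0% = DMSO without peptide and 100% = 100 nM NTR1 peptide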
Starred values were filed as active, the others as inactive; nt = no result given. Compounds with a hit are over-represented: about 2.5% of the library has one in this group of screens.

SMILES | NTR1 agonist | MC4R ag barr | MC4R antagonist | Rev-erbA mod | PG9 Ab binder | NTR1 ag conf
COc1ccccc1-c1cn[nH]c1-c1ccc(OCc2ccccc2F)cc1O | 40* | 8 | 4 | -2 | 1 | 2
O=C(Nc1ccc(Cl)c(C(F)(F)F)c1)NC1CC2CCCC(C1)N2Cc1ccccc1 (stereo unspecified) | 44* | nt | nt | -2 | -2 | 23
Cc1cc(-c2ccc(C(C)C)c(S(=O)(=O)N3CCN(c4ccccc4)CC3)c2)on1 | 2 | -6 | -17 | 0 | 1 | nt
CC(=O)OC[C@]1(OC(C)=O)C[C@@]23CC[C@H]4[C@@](C)(CCC[C@@]4(C)C(=O)O)[C@@H]2CC[C@@H]1C3 | 4 | -2 | -2 | -1 | 0 | nt
COc1ccc(S[C@]2(C(=O)N3CCCC3)CC(=O)N(C(=O)c3ccccc3)[C@@H]2c2ccc(OC)cc2)cc1 | nt | nt | nt | 1 | nt | nt
Cc1ccc(-c2csc3ncnc(Sc4nnc(CN5CCCCCC5=O)o4)c23)cc1 | 49* | -1 | 6 | -3 | 2 | 56*
CCOC(=O)/C=c1\s/c(=C\c2ccc3cc(OC)ccc3c2)c(=O)n1CC(=O)NCC1CCCO1 (stereo unspecified) | 52* | -2 | 0 | 0 | -1 | 45*
Clc1ccc(-n2c(Cc3cccs3)nnc2SC/C=C/c2ccccc2)cc1 | nt | nt | nt | -1 | nt | nt
Cc1cccc(OCc2n(CC(=O)OC3CC(C)CCC3C(C)C)c3ccccc3[n+]2C)c1 (stereo unspecified) | 92* | 23* | -3 | nt | nt | 101*
O=C(C(=O)N1CCN(S(=O)(=O)c2ccc(Cl)cc2)CC1)c1cccc(C(F)(F)F)c1 | nt | nt | nt | -7 | 0 | nt
O=C(OCc1cn(Cc2ccc(F)cc2F)nn1)N1CCCC1 | nt | nt | nt | 2 | nt | nt
CC(C)(C)OC(=O)N1CCC[C@@H]1C(=O)N1CCC[C@H]1C(=O)NCc1ccccc1 | nt | nt | nt | -3 | -2 | nt
CCOC(=O)Cc1cc(=O)n2[nH]c(-c3ccc(Cl)cc3)cc2n1 | 0 | 1 | -1 | 5 | -1 | nt
COc1ccccc1-c1cn[nH]c1-c1ccc(OCc2ccc(F)cc2)cc1O | 40* | 2 | 5 | 7 | 0 | 2
CCCCOc1ccc2c(c1)C(=O)c1cc(O)ccc1-2 | 41* | 0 | -16 | 8 | -3 | 9
Cc1ccc(-c2nc3ncccn3c2NC(=O)Nc2ccc(F)cc2)cc1 | nt | nt | nt | -1 | nt | nt
CC1CCC(C(C)C)C(OCC(O)CNC(C)c2ccccc2)C1 (stereo unspecified) | 40* | 8.3* | 9 | 0 | 0 | 41*
CCCCc1nnn2c1C1c3cc(Br)ccc3CCN1C(=O)C2 (stereo unspecified) | nt | nt | nt | 5 | -2 | nt
OC(Cn1cncn1)(c1ccccc1)c1ccccc1 | 55* | 0 | 0 | -1 | 1 | -4
Cc1[nH]c2ccccc2c1/C=N/Nc1ccccc1[N+](=O)[O-] | 40* | -2 | -2 | -5 | -3 | 10
O=C(Nc1ccc(F)cc1)OCc1cn(Cc2ccccc2C(F)(F)F)nn1 | nt | nt | nt | 9 | nt | nt
CN(CC(=O)NCC(=O)Nc1ccc(F)cc1)CC(=O)Nc1ccc(Cl)c(C(F)(F)F)c1 | nt | 0 | 6 | 2 | -1 | nt
O=C(/C=C\c1ccccc1OC(=O)c1ccccc1F)c1cc2ccccc2o1 | 67* | -1 | -12 | -1 | -2 | 74*
C=C(C)[C@@H]1CC=C(C)CC1 | nt | nt | nt | -3 | nt | nt
Clc1ccc(OCCCN2CCCCC2)c(Br)c1 | 0 | -1 | -5 | -2 | -1 | nt
SMILES | NTR1 agonist | MC4R ag barr | MC4R antagonist | Rev-erbA mod | PG9 Ab binder | NTR1 ag conf
Cc1ccc(NC(c2ccccc2)c2nc3ccccc3[nH]c2=O)cc1 (stereo unspecified) | 40* | 8 | -11 | 3 | 0 | 8
CCOC(=O)[C@@]12CCCC=C1N(CCc1ccc(Cl)cc1)C(=O)[C@H]2CC(=O)NCC12CC3CC(CC(C3)C1)C2 | nt | nt | nt | 4 | nt | nt
CCOC(=O)[C@]12CCCCC/C=C\1N(Cc1ccc(OC)cc1)C(=O)[C@H]2CC(=O)NCC12CC3CC(CC(C3)C1)C2 | nt | nt | nt | 2 | nt | nt
CN(C)S(=O)(=O)c1ccc(-c2csc(N/N=C/c3ccco3)n2)cc1 | 71* | 3 | 8 | 3 | -1 | 78*
O=[N+]([O-])c1ccc(COc2ccc(-c3[nH]ncc3-c3ccccc3)c(O)c2)cc1 | 42* | 5 | 4 | 0 | -1 | 4
Cc1cccc2sc(NNC(=O)c3cc(-c4cccs4)nc4ccccc34)nc12 | 40* | -2 | 9 | 5 | 2 | -1
CCc1cccc(CC)c1-n1c(SCC(=O)N2CCc3ccccc3C2)nnc1-c1cccnc1 | 45* | 1 | 8 | -2 | -2 | 64*
COCCCN1C(=O)[C@H](CC(=O)N2CCCCC2)[C@]2(C(=O)OC)CCCCC=C12 | nt | nt | nt | 1 | nt | nt
COc1ccc(C(=O)NC2CCSc3ccccc32)cc1 (stereo unspecified) | -1 | 0 | -2 | 0 | -2 | nt
CCCCNc1c(-c2ccc(OC)c(SC(C)CC)c2)nc2ccc(Cl)cn12 (stereo unspecified) | 4 | 4 | 15 | -3 | -3 | nt
O=C(Nc1ccc2c(c1)CCC2)c1cc2ccccc2o1 | 1 | 2 | 1 | 1 | 1 | nt
CCN1CCN(CCNC(=O)c2ccc(/C=C3/Sc4ccccc4N(Cc4cccc(Cl)c4)C3=O)cc2)CC1 | 58* | 4 | 11 | -1 | 0 | 27
COc1cc(/C=N/NC(=O)c2ccccc2O)ccc1OCC(=O)Nc1ccccc1 | 3 | 1 | 0 | -35 | -1 | nt
CCN(CC(=O)Nc1c(C(=O)OC)[nH]c2ccc(Cl)cc12)c1ccc2c(c1)OCO2 | 7 | -2 | -11 | -1 | 0 | nt
CC(C)C[C@H]1CN=C(Nc2ccccc2)N1CC1CCC(C(C)(C)C)CC1 (stereo partly specified) | 42* | 8 | -1 | nt | nt | 57*
COC(=O)c1c(NC(=O)C2SC(=NC3CCCCC3)C(C(N)=O)=C2N)sc2c1CCCC2 (stereo unspecified) | 43* | 2 | 3 | 5 | -1 | 17
CCCCCc1cc(=O)oc2c(C(CCN3CCCC(C)C3)c3ccc(N(C)C)cc3)c(OC)cc(OC)c12 (stereo unspecified) | 51* | 6 | 8 | nt | nt | 53*
COc1ccc(C(CCN2CCCCC2)c2c(OC)cc(OC)c3c(-c4ccccc4)cc(=O)oc23)cc1 (stereo unspecified) | 42* | -1 | 0 | -6 | 0 | 41*
CCc1nc2ccccc2c(C(=O)OCC(=O)Nc2cccc(S(=O)(=O)N3CCOCC3)c2)c1C | 60* | 1 | 20 | -5 | 2 | 65*
Cc1cc2ccccc2c(=O)n1CC(=O)Nc1ccc2c(c1)OCCO2 | 46* | -1 | -3 | 5 | -2 | -6
Cc1ccc(NC2Sc3ccccc3NC2=O)cc1Cl (stereo unspecified) | 51* | 2 | 8 | 1 | 1 | 9
COC(=O)[C@]12C[C@H](CC(=O)N3CCSCC3)C(=O)N(Cc3ccco3)C1=C[C@H](C(C)C)O[C@@H]2C1CC1 | nt | nt | nt | -6 | nt | nt
